A short description of experiment [1]: S. cerevisiae growth inhibition in permissive medium (OD615), pilot counter-assay for S. cerevisiae lifespan shortening project, permissive growth control (AID 705;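 active = growth inhibition above 25% in both replicates, a cutoff set 3 SD above the mean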). Conditions: OD615, 24 h, at 10 µM, stronger effect = higher value. In short, it runs like this:
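assay system = Saccharomyces cerevisiae strain carrying genetically modified DeaD replicative-lifespan system | technique = absorbance (optical density) at 615 nm | buffer or medium = permissive raffinose/galactose medium | timing = cells pre-grown 4 h, then 24 h compound exposure, 30 °C humidified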

Experiment [2] is described as follows: S. cerevisiae growth inhibition in restrictive medium, OD615, pilot screen, restrictive growth control, yeast lifespan reduction project (AID 706;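 active = growth inhibition above a set limit, 3 SD over mean compound inhibition, in both replicates, cut at about 43% in these data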;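 note: modified DeaD lifespan yeast strain shifted to restrictive glucose medium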). The settings on record: OD615, 48 h, at 10 µM, stronger effect = higher value. In short, it runs like this:
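System: modified S. cerevisiae. Buffer or medium: CSMM-D glucose medium. Incubation: 4 h pre-growth plus 48 h compound exposure, 30 °C. Detection: absorbance (optical density) measured at 615 nm.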

Experiment [3] in a line: doxorubicin toxicity protection in MRP-1 cells – H69AR cells, CellTiter-Glo, duplicate, MRP-1 activator project, pilot screen (AID 807;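 active = viability increase at or above a cutoff of the median across tested compounds plus 3 SD, cut at about 8.5% in these data, passing the limit was not always enough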;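 note: compound pretreatment 18-22 h then 72 h combined with doxorubicin; 0% = doxorubicin alone and 100% = vehicle without doxorubicin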). Conditions: H69AR viability with doxorubicin, CellTiter-Glo luminescence; at 10 µM; stronger effect = higher value. A general note: ATP-based viability assays read luminescence as a measure of living cells.
A short description of experiment [4]: viability of HCT116 without oncogenic beta-catenin – human colon tumor cells, pilot screen (AID 823).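 Note: 0% = wells killed by 20 µM Hyamine and 100% = untreated DMSO cell wells.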 The settings on record: HCT116 beta-catenin knockout viability, CellTiter-Glo, 60 h; at 10 µM; stronger effect = lower value.
A short description of experiment [5]: viability of PTEN-null HCT116 cells – cell-based, HCT116 clonal line, CellTiter-Glo, pilot screen (AID 824;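 active = viability at or below 27.92% in each of two runs, the all-compound median minus 4 SD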;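 note: 0% = 20 µM Hyamine control and 100% = vehicle cell control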). Conditions: HCT116 PTEN-deleted viability, 60 h, at 10 µM, stronger effect = lower value.
The nature of experiment [6]: RAM pathway blockade in budding yeast – dse1pr::URA3 reporter, 5-FOA selection, pilot screen (AID 869;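 active = inhibition over a set limit, the all-compound mean plus 3 SD, in both replicate runs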;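 note: 0% = DMSO wells with no growth and 100% = 10 µM 1-NA-PP1 with full growth; RAM network block rescues cells from 5-FOA so hits raise OD615 growth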). The settings on record: S. cerevisiae dse1pr::URA3 5-FOA growth, OD615, 2 d; at 10 µM; stronger effect = higher value; strain carries analog-sensitive mutant Cbk1 kinase.
Experiment [7] is described as follows: RAM signaling pathway blockade in yeast – S. cerevisiae, Pdr1DBD-CYC8 efflux-inhibited sensitized strain, primary screen (AID 1298;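 active = RAM network inhibition above 8.4% in each of two replicates, 3 SD over the compound average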;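 note: 0% = DMSO untreated cells without growth and 100% = 10 µM 1-NA-PP1 full growth; higher means more yeast growth rescued from 5-FOA killing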). Conditions: S. cerevisiae cbk1-as DSE1-URA3 strain, 5-FOA growth OD615, 2 d; at 50 µM; stronger effect = higher value.

Structures are written as SMILES. Values without a mark were called inactive. Inconclusive results are not listed. Active and inactive are the calls of the source.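 Rule for the calls, unless noted: active = cell viability at or below a set limit in both duplicate runs, the limit being the all-compound median minus 4 SD (cut at about 23% in these data, passing the limit was not always enough); inconclusive = no clear call, values can overlap the other calls; inactive = the rest.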

The viability is a read-out of living cells in per cent, often relative to untreated cells. In general, inhibition refers to the relative decrease from the control value, in per cent.

With `CCOC(=O)Cn1c(CN2CCOCC2)nc2c1c(=O)n(C)c(=O)n2C`, the growth inhibition in experiment [1] is -1.92%; in experiment [2], -5.31%. The viability increase in experiment [3] was 1.26%. The viability in experiment [4] was 107%; in experiment [5], 103%. Further, the inhibition in experiment [6] was 1.72%. For the same compound, the RAM network inhibition in experiment [7] is 2.19%.

Consider `COCCSc1nc2c(c(=O)[nH]c(=O)n2C)n1Cc1cccc(C)c1`, for which the figures for the growth inhibition in experiment [1] and in experiment [2] were 0.55% and 0.3%, respectively. The viability increase in experiment [3] is -1.81%. The viability in experiment [4] is 90.2%; in experiment [5], 79.6%. In addition, the inhibition in experiment [6] is 1.57%. The RAM network inhibition in experiment [7] was 4.44%.

For the compound `O=C(CNS(=O)(=O)c1cccc2nsnc12)NCc1ccc(Cl)cc1`, the values for the growth inhibition in experiment [1] and in experiment [2] were -2.9% and -2.34%, respectively. Also, in experiment [3], the viability increase was -4.44%. The viability was 88% in experiment [4] and 91.5% in experiment [5]. Also, the inhibition in experiment [6] is 0.415%. Also, the RAM network inhibition in experiment [7] is 4.28%.

For `COc1ccc(OC)c(N(CC(=O)NCCSc2ccccc2)S(C)(=O)=O)c1`, the growth inhibition is -4.86% in experiment [1] and -9.71% in experiment [2]. In addition, the viability increase in experiment [3] was -3.1%. Further, the results for the viability in experiment [4] and in experiment [5] were 96.9% and 95.5%, respectively. Also, in experiment [6], the inhibition was 0.23%. For the same compound, the RAM network inhibition in experiment [7] is 4.35%.

Consider `COC1CCCCC1NS(=O)(=O)c1ccc(Cl)cc1` (stereo not drawn), for which the growth inhibition in experiment [1] was 1.43%; in experiment [2], 2.45%. The viability increase in experiment [3] was -1.67%. Besides, the figures for the viability in experiment [4] and in experiment [5] were 93.3% and 99.6%, respectively. Besides, the inhibition in experiment [6] was -0.11%. In addition, the RAM network inhibition in experiment [7] is -1.18%.

With `CCCCCOC(=O)c1[nH]c2c(c1C)C(=O)CC(c1ccco1)C2` (stereo not drawn), the growth inhibition in experiment [1] was -15%; in experiment [2], -3.28%. Besides, the viability increase in experiment [3] is -5.25%. The viability in experiment [4] was 14.5% (active); in experiment [5], 16.3% (active). Besides, in experiment [6], the inhibition was 0.18%. The RAM network inhibition in experiment [7] is -0.31%.

Consider `CCc1ccc(NC(=O)CSc2nnc(Cc3cccn3C)n2-c2ccc(F)cc2)cc1`, for which the growth inhibition in experiment [1] was 4.25%; in experiment [2], 12.9%. Also, in experiment [3], the viability increase is -5.81%. In addition, the viability in experiment [4] is 77.2%; in experiment [5] it was 68.9%. Besides, the inhibition in experiment [6] was 0.05%. Besides, in experiment [7], the RAM network inhibition was 7.15%.

As to `COc1ccc(CNC(=O)c2cc3c(C)nc4ccccc4c3o2)c(OC)c1`, the growth inhibition is -10.6% in experiment [1] and -12.2% in experiment [2]. In addition, the viability increase in experiment [3] is -0.17%. Besides, the viability in experiment [4] was 74%; in experiment [5], 75.2%. For the same compound, in experiment [6], the inhibition was 1.66%. Further, in experiment [7], the RAM network inhibition was 6.46%.

`CN(CC1CCCO1)S(=O)(=O)c1ccc(C(=O)Nc2nc(-c3ccccn3)cs2)cc1` (stereo not drawn): the values for the growth inhibition in experiment [1] and in experiment [2] were -14.2% and -14.7%, respectively. In addition, in experiment [3], the viability increase is -5.46%. For the same compound, the values for the viability in experiment [4] and in experiment [5] were 18.5% (active) and 23.1% (active), respectively. Moreover, the inhibition in experiment [6] is 2.57%. For the same compound, the RAM network inhibition in experiment [7] was 2.63%.

Turning to `COc1cccc(C2CC(c3cccc(C)c3)n3ncnc3N2)c1` (stereo not drawn), the values for the growth inhibition in experiment [1] and in experiment [2] were -9.14% and -3.84%, respectively. Moreover, the viability increase in experiment [3] was -2.07%. Further, the results for the viability in experiment [4] and in experiment [5] were 90% and 90.4%, respectively. For the same compound, the inhibition in experiment [6] is 0.92%. Further, in experiment [7], the RAM network inhibition was 0.74%.

Regarding `CCOC(=O)CN1CC23C=CC(O2)C(C(=O)NCc2ccc(C)cc2)C3C1=O` (stereo not drawn), the growth inhibition in experiment [1] is -6.12%; in experiment [2], -3.33%. Besides, the viability increase in experiment [3] is -0.1%. Also, the viability in experiment [4] was 99.5%; in experiment [5], 109%. Besides, in experiment [6], the inhibition is 1.29%. Further, the RAM network inhibition in experiment [7] is 1.3%.

Consider `Cc1cccnc1NC(=O)c1c(O)c2ccccc2n(C)c1=O`, for which the growth inhibition is 3.49% in experiment [1] and 11.4% in experiment [2]. The viability increase in experiment [3] was -3.77%. Moreover, the viability is 92% in experiment [4] and 98% in experiment [5]. Moreover, the inhibition in experiment [6] was -0.005%. Further, in experiment [7], the RAM network inhibition is -1.38%.

As for `COc1cccc(-c2nn(C)c3sc(C(=O)NCc4ccc5c(c4)OCO5)cc23)c1`, the growth inhibition in experiment [1] was 2.61%; in experiment [2] it was 9.31%. For the same compound, the viability increase in experiment [3] was -2.08%. For the same compound, the values for the viability in experiment [4] and in experiment [5] were 92.6% and 82.7%, respectively. Besides, the inhibition in experiment [6] is 4.3%. In addition, the RAM network inhibition in experiment [7] is 12.7%.

In the case of `Cc1c(C(=O)NCC(C)C)sc2nc(-c3ccc(F)cc3)cn12`, the values for the growth inhibition in experiment [1] and in experiment [2] were -13.9% and -12%, respectively. The viability increase in experiment [3] is 1.99%. Moreover, the viability is 111% in experiment [4] and 103% in experiment [5]. Further, in experiment [6], the inhibition was 2.99%. Also, in experiment [7], the RAM network inhibition is 10.7%.

As for `CCN(CC)CCCN1C(=O)C(O)=C(C(C)=O)C1c1ccc(OC)cc1OC` (stereo not drawn), the growth inhibition in experiment [1] was -0.68%; in experiment [2] it was -3.67%. Also, the viability increase in experiment [3] was -2.64%. The values for the viability in experiment [4] and in experiment [5] were 98.5% and 92.4%, respectively. For the same compound, in experiment [6], the inhibition was 1.03%. Besides, the RAM network inhibition in experiment [7] is 1.44%.

On to `CCCCn1c(C(C)NC(=O)COC)nc2ccccc21` (stereo not drawn), for which the values for the growth inhibition in experiment [1] and in experiment [2] were -3.38% and 1.68%, respectively. Besides, the viability increase in experiment [3] was -0.01%. Moreover, the viability in experiment [4] is 91.4%; in experiment [5], 101%. Also, the inhibition in experiment [6] is 1.94%. Also, the RAM network inhibition in experiment [7] was 0.2%.

With `CCOC(=O)C1CCN(C(=O)c2oc3ccc(S(=O)(=O)N4CCCCCC4)cc3c2C)CC1`, the growth inhibition in experiment [1] was 0.58%; in experiment [2], -20.9%. Besides, the viability increase in experiment [3] is -3.23%. In addition, the viability in experiment [4] is 72.8%; in experiment [5], 78.9%. Moreover, the inhibition in experiment [6] is 1.73%. The RAM network inhibition in experiment [7] was 0.3%.

For the compound `Cc1nc2cc(-c3cccc(F)c3)nn2c(C)c1CCC(=O)NC(C)CCc1ccco1` (stereo not drawn), the growth inhibition was -10.1% in experiment [1] and -2.46% in experiment [2]. The viability increase in experiment [3] is -1.36%. Besides, the results for the viability in experiment [4] and in experiment [5] were 69.7% and 72.6%, respectively. For the same compound, the inhibition in experiment [6] was 0.955%. In addition, the RAM network inhibition in experiment [7] is 3.16%.

As to `O=C(c1ccc(CS(=O)(=O)c2ccc(Br)cc2)o1)N1CCN(c2ncccn2)CC1`, the growth inhibition in experiment [1] was -4.05%; in experiment [2], -7.28%. Moreover, the viability increase in experiment [3] was -4.3%. The viability is 86.2% in experiment [4] and 96% in experiment [5]. The inhibition in experiment [6] was 1.94%. The RAM network inhibition in experiment [7] was 3.64%.

As to `CCOC(=O)c1sc(NC(=O)c2ccco2)nc1-c1ccccc1`, the growth inhibition in experiment [1] is -1.62%; in experiment [2], -1.76%. In experiment [3], the viability increase was -2.38%. In addition, the viability in experiment [4] is 105%; in experiment [5], 95.5%. In addition, the inhibition in experiment [6] was 4.44%. Moreover, in experiment [7], the RAM network inhibition is 4.08%.

For `O=C(NCc1ccco1)C1CCN(c2nnc(-n3cccc3)s2)CC1`, the results for the growth inhibition in experiment [1] and in experiment [2] were 3.71% and -3.18%, respectively. In addition, the viability increase in experiment [3] was -3.76%. For the same compound, the viability is 97.2% in experiment [4] and 95.8% in experiment [5]. The inhibition in experiment [6] is 0.985%. In addition, the RAM network inhibition in experiment [7] is 5.26%.

With `O=C(CSc1nc2c(c(=O)n1-c1ccc(Cl)cc1)SCC2)N1CCOCC1`, the figures for the growth inhibition in experiment [1] and in experiment [2] were -10.3% and -2.5%, respectively. Also, the viability increase in experiment [3] was -2.79%. Moreover, the viability in experiment [4] was 97.6%; in experiment [5], 101%. For the same compound, the inhibition in experiment [6] is -0.06%. In addition, in experiment [7], the RAM network inhibition is -0.16%.

In the case of `CC(C)(C)c1ccc(-c2nnc3sc(-c4ccccn4)nn23)cc1`, the results for the growth inhibition in experiment [1] and in experiment [2] were -19.2% and -24.6%, respectively. Moreover, in experiment [3], the viability increase is 0.61%. Besides, the results for the viability in experiment [4] and in experiment [5] were 100% and 89.2%, respectively. The inhibition in experiment [6] was 2.01%. In addition, in experiment [7], the RAM network inhibition was 1.31%.

For `CN(Cc1ccccc1)C(=O)CCn1c(=O)oc2ccccc21`, the values for the growth inhibition in experiment [1] and in experiment [2] were 2.31% and -0.265%, respectively. For the same compound, in experiment [3], the viability increase was -1.33%. The viability was 101% in experiment [4] and 99.2% in experiment [5]. In addition, in experiment [6], the inhibition was 1.41%. Moreover, the RAM network inhibition in experiment [7] was 1.99%.
